Source: article PMC4213839 (Journal of Ginseng Research, 2014)

Type: in vivo, Sprague–Dawley rats
Outline: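 Male Sprague–Dawley rats (210–240 g) were fed a control diet or control diet plus 2.5, 5 or 10% test fiber for 2 wk, then dosed orally with test material at 200 or 2,000 mg/kg (n = 5 per group). Tail-vein blood was drawn at 0–24 h. Plasma was spun at 4,000 × g and deproteinized with acetonitrile. LC-MS/MS used MRM with an amlodipine internal standard. Cmax and Tmax were read from the profiles.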

[1] = 10% NUTRIOSE in the diet, ginseng extract-treated rats

## CC(C)=CCC[C@](C)(O[C@@H]1O[C@H](CO)[C@@H](O)[C@H](O)[C@H]1O)[C@H]1CC[C@]2(C)[C@@H]1[C@H](O)C[C@@H]1[C@@]3(C)CC[C@H](O[C@@H]4O[C@H](CO)[C@@H](O)[C@H](O)[C@H]4O[C@@H]4O[C@H](CO)[C@@H](O)[C@H](O)[C@H]4O)C(C)(C)[C@@H]3CC[C@]12C [ginsenoside Rd]
[1]
  fold increase of AUC of ginsenoside Rd by NUTRIOSE: 1.34 fold
  fold increase of Cmax of ginsenoside Rd by NUTRIOSE: 1.34 fold
Ginsenoside Rb1-treated rats
  time after administration at which ginsenoside Rd was detected in blood: 8 h
Same oral dosage of ginsenoside Rb1 and ginseng extract
  AUC of ginsenoside Rd, fold higher in ginseng extract-treated than in ginsenoside Rb1-treated rats: 13.5 fold
